Source: ChEMBL document CHEMBL4402600, “Discovery of a Dual Tubulin Polymerization and Cell Division Cycle 20 Homologue Inhibitor via Structural Modification on Apcin” (J Med Chem, 2020)
pIC50, pKd: −log10 of the molar value. Activity calls are given as the source filed them. No cut-off for these calls is given here.

Tests used:
[1] = biological target: T1, Cell division cycle protein 20 homolog (Homo sapiens, UniProt Q12834); assay: Inhibition of CDC20 in human HepG2 cells assessed as increase in stability of Bim protein at 30 uM measured after 2 to 8 hrs by Western blot Analysis; format: cell-based
T1 sequence (Q12834 whole entry): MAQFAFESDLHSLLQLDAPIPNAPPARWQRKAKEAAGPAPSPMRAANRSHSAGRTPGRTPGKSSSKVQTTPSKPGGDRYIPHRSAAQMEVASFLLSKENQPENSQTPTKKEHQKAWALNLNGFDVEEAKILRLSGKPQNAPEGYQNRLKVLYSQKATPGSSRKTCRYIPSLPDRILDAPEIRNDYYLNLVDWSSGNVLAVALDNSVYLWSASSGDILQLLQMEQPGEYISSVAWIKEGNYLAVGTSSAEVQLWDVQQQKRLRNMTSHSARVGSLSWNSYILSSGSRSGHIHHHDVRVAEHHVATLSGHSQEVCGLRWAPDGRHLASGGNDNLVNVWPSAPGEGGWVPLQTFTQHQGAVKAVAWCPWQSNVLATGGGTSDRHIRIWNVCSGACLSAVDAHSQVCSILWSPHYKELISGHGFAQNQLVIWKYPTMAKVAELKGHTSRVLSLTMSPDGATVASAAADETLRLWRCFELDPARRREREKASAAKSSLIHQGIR
Outline: (§1)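 Time course in HepG2: cyclin B1, Aurora A, Bim and cleaved PARP examined by Western blot at 1, 2, 4, 8 and 12 h after adding 30 μM compound; lysis in RIPA with inhibitors, 25 μg protein per lane, ECL detection.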

[2] = tested on: HepG2; assay: Induction of apoptosis in human HepG2 cells assessed as increase in cleaved caspase-3 level at 3 to 30 uM incubated for 48 hrs by Western blot analysis; format: functional, cell-based
Outline: (§2)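 HepG2 cells treated 48 h. Lysates in RIPA buffer with protease/phosphatase inhibitors; 25 μg protein run on SDS-PAGE, transferred to PVDF, blocked in 5% milk/TBST, primary antibodies overnight at 4°C (caspase-3, cleaved caspase-3, cleaved PARP), HRP secondary 1 h at room temperature, ECL detection; densitometry quantified.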

[3] = tested on: MCF7; assay: Cytotoxicity in human MCF7 cells assessed as reduction in cell viability incubated for 48 hrs by MTT assay; format: functional, cell-based; conditions: MCF7, 48 h
Outline: (§3)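 Cells grown at 37°C, 5% CO₂ (HepG2, OVCAR-3, Caov-3 in DMEM + 10% FBS; A549, HeLa, A375, MCF-7 in RPMI 1640 + 10% FBS). Seeded at 4-5×10³/well in triplicate, adhered overnight, exposed to 0.03–300 μM (DMSO <0.1%) for 48 h. MTT added for 4 h, formazan dissolved in DMSO, absorbance read. IC50 from dose–response curves, mean ± SD of at least three independent experiments.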

[4] = biological target: Fizzy-related protein homolog (Homo sapiens) (UniProt Q9UM11); assay: Inhibition of CDH1 in human HepG2 cells assessed as effect on Skp2 protein expression at 30 uM incubated for 48 hrs by Western blot Analysis; format: cell-based
Sequence of Fizzy-related protein homolog (Homo sapiens) (Q9UM11 whole entry): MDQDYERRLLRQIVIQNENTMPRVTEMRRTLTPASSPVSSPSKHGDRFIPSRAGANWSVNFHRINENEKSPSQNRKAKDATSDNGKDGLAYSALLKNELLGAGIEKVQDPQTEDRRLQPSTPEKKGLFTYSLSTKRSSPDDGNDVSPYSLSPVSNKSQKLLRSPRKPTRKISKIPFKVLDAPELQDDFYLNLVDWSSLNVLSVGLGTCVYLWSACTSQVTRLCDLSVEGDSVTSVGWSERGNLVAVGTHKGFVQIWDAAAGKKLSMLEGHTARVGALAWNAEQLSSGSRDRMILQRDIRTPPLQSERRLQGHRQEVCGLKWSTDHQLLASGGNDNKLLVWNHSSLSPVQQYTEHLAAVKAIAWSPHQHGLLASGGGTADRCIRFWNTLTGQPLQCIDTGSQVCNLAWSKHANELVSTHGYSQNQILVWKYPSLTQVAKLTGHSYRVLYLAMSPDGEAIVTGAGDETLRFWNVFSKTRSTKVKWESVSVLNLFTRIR
Outline: (§4)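 HepG2 lysates in RIPA buffer with protease/phosphatase inhibitors; 25 μg protein by SDS-PAGE/PVDF, blocked in 5% milk/TBST, primary antibodies overnight at 4°C (Cyclin A2, Cyclin B1, Bim, Aurora A, Skp2), HRP secondary 1 h at room temperature, ECL; bands quantified by densitometry.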

[5] = tested on: HepG2; assay: Inhibition of mitotic exit in human HepG2 cells assessed as increase in nuclear phosphohistone H3 levels incubated for 48 hrs by immunofluorescence assay; format: functional, cell-based
Outline: (§5)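 HepG2 seeded at 4×10³/well, overnight adhesion, treated 48 h. Fixed 15 min in 4% formaldehyde, permeabilized with Triton X-100, BSA-blocked, anti-phospho-histone H3 (Ser10) at 4°C overnight, fluorescent anti-rabbit secondary, DAPI counterstain. Fluorescence read relative to DMSO control; PHH3-positive cells counted in random fields as % of total. At least two experiments.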

[6] = biological target: T1, Cell division cycle protein 20 homolog; assay: Inhibition of CDC20 in human HepG2 cells assessed as increase in stability of Bim protein at 30 uM measured after 1 to 12 hrs by Western blot Analysis
[7] = biological target: Fizzy-related protein homolog (Homo sapiens) (UniProt Q9UM11); assay: Inhibition of CDH1 in human HepG2 cells assessed as effect on Aurora A protein expression at 30 uM incubated for 48 hrs by Western blot Analysis; format: cell-based; outline: as §4
[8] = tested on: A-375; assay: Cytotoxicity in human A375 cells assessed as reduction in cell viability incubated for 48 hrs by MTT assay; format: functional, cell-based; conditions: A-375, 48 h; outline: as §3
[9] = tested on: HepG2; assay: Induction of apoptosis in human HepG2 cells assessed as necrotic cells level at 100 uM incubated for 24 hrs by Annexin V-FITC/PI staining based flow cytometry (reference value: 1.48%); format: functional
[10] = tested on: HepG2; assay: Inhibition of mitotic exit in human HepG2 cells assessed as increase in nuclear phosphohistone H3 levels at 3 to 30 uM incubated for 48 hrs by Western blot analysis relative to control; format: functional, cell-based
[11] = tested on: HepG2; assay: Induction of apoptosis in human HepG2 cells assessed as late apoptotic cells level at 100 uM incubated for 24 hrs by Annexin V-FITC/PI staining based flow cytometry (reference value: 5.12%); format: functional
[12] = tested on: Caov-3 cell line; assay: Cytotoxicity in human Caov3 cells assessed as reduction in cell viability incubated for 48 hrs by MTT assay; format: functional, cell-based; conditions: Caov-3, 48 h; outline: as §3
[13] = tested on: HepG2; assay: Cytotoxicity in human HepG2 cells assessed as reduction in cell viability incubated for 48 hrs by MTT assay; format: functional, cell-based; conditions: HepG2, 48 h; outline: as §3
[14] = tested on: HepG2; assay: Induction of apoptosis in human HepG2 cells assessed as viable cells level at 100 uM incubated for 24 hrs by Annexin V-FITC/PI staining based flow cytometry (reference value: 89.38%); format: functional
[15] = tested on: HepG2; assay: Induction of apoptosis in human HepG2 cells assessed as increase in cleaved PARP level at 3 to 30 uM incubated for 48 hrs by Western blot analysis; format: functional, cell-based; outline: as §2
[16] = biological target: T1, Cell division cycle protein 20 homolog; assay: Binding affinity to CDC20 (unknown origin) by SPR analysis
Outline: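 Recombinant human Cdc20 (>95% pure) coupled by EDC/NHS to an acid-coupling chip; PBS pH 7.4 running buffer. Compounds injected as a gradient dilution series starting at 200 μM, 120-140 s association, 160 s dissociation. Steady-state values plotted against concentration; K_D from a one-to-one / single-site model.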

[17] = tested on: HepG2; assay: Induction of apoptosis in human HepG2 cells assessed as early apoptotic cells level at 100 uM incubated for 24 hrs by Annexin V-FITC/PI staining based flow cytometry (reference value: 4.02%); format: functional
[18] = tested on: HepG2; assay: Inhibition of mitotic exit in human HepG2 cells assessed as increase in nuclear phosphohistone H3 levels at 30 uM incubated for 48 hrs by immunofluorescence assay relative to control; format: functional; design: scale not given: the % may be the effect or the level left; outline: as §5
[19] = tested on: HeLa; assay: Cytotoxicity in human HeLa cells assessed as reduction in cell viability incubated for 48 hrs by MTT assay; format: functional, cell-based; outline: as §3
[20] = tested on: A549; assay: Cytotoxicity in human A549 cells assessed as reduction in cell viability incubated for 48 hrs by MTT assay; format: functional, cell-based; conditions: A549, 48 h; outline: as §3
[21] = biological target: T1, Cell division cycle protein 20 homolog; assay: Inhibition of CDC20 in human HepG2 cells assessed as decrease in cyclin B degradation at 30 uM incubated for 48 hrs by Western blot Analysis; format: cell-based; outline: as §4
[22] = biological target: T1, Cell division cycle protein 20 homolog; assay: Inhibition of CDC20 in human HepG2 cells assessed as increase in Bim protein levels at 30 uM incubated for 48 hrs by Western blot Analysis; format: cell-based; outline: as §4
[23] = biological target: T1, Cell division cycle protein 20 homolog; assay: Inhibition of CDC20 in human HepG2 cells assessed as increase in stability of cyclin B1 protein at 30 uM measured after 2 to 8 hrs by Western blot Analysis; format: cell-based; outline: as §1
[24] = biological target: T1, Cell division cycle protein 20 homolog; assay: Inhibition of CDC20 in human HepG2 cells assessed as increase in Aurora A protein degradation at 30 uM measured after 1 to 12 hrs by Western blot analysis; format: cell-based; outline: as §1
[25] = tested on: OVCAR-3; assay: Cytotoxicity in human OVCAR3 cells assessed as reduction in cell viability incubated for 48 hrs by MTT assay; format: functional, cell-based; conditions: OVCAR-3, 48 h; outline: as §3

Row | SMILES | pIC50 [3] | pIC50 [8] | pIC50 [12] | pIC50 [13] | pIC50 [19] | pIC50 [20] | pIC50 [25] | also measured
1 | Cc1ncc([N+](=O)[O-])n1CCOC(=O)NC(Nc1c(Cl)nc(N)nc1Cl)C(Cl)(Cl)Cl (configuration not stated) | 3.80 | 4.47 | 3.96 | 4.59 | 4.20 | 4.25 |  | inhibition [1]: Active; Activity [2]: Active; inhibition [4]: inactive; Activity [5]: Dose-dependent effect; inhibition [6]: inactive; inhibition [7]: inactive; Activity [9]: 1.08%; Activity [10]: Active; Activity [11]: 9.31%; Activity [14]: 64.34%; Activity [15]: Active; pKd [16]: 4.31; Activity [17]: 25.27%; Activity [18]: 6.9%; inhibition [21]: Active; inhibition [22]: Active; inhibition [23]: Active; inhibition [24]: Active
2 | Cc1ncc([N+](=O)[O-])n1CCOC(=O)NC(n1cnc2c(N)nc(F)nc21)C(Cl)(Cl)Cl (configuration not stated) | 6.10 | 6.30 | 5.92 | 6.22 | 5.72 | 5.44 | 5.82 | pKd [16]: 3.79
3 | Cc1ncc([N+](=O)[O-])n1CCOC(=O)NC(n1cnc2c(N(C)C)ncnc21)C(Cl)(Cl)Cl (configuration not stated) | < 3.52 | 4.56 | 3.58 | < 3.52 | 3.80 | 3.72 | < 3.52 | 
4 | Cc1c(Cl)nc(NC(NC(=O)OCCn2c([N+](=O)[O-])cnc2C)C(Cl)(Cl)Cl)nc1Cl (configuration not stated) | 3.94 | 4.92 | 4.51 | 4.87 | 4.57 | 3.73 | 4.60 | 
5 | Cc1ncc([N+](=O)[O-])n1CCOC(=O)NC(n1cnc2c(N)nc(N)nc21)C(Cl)(Cl)Cl (configuration not stated) | < 3.52 | 3.77 | < 3.52 | 4.71 | 3.92 | < 3.52 | < 3.52 | 
6 | Cc1ncc([N+](=O)[O-])n1CCOC(=O)NC(n1cnc2c(Cl)nc(Cl)nc21)C(Cl)(Cl)Cl (configuration not stated) | 3.66 | 4.16 | 3.65 | 4.26 | 3.85 | 4.14 | 3.79 | 
7 | Cc1ncc([N+](=O)[O-])n1CCOC(=O)NC(n1cnc2c(Cl)ncnc21)C(Cl)(Cl)Cl (configuration not stated) | < 3.52 | < 3.52 | < 3.52 | < 3.52 | < 3.52 | < 3.52 | < 3.52 | 
8 | Cc1ncc([N+](=O)[O-])n1CCOC(=O)NC(n1cnc2c(NCc3ccccc3)ncnc21)C(Cl)(Cl)Cl (configuration not stated) | 4.02 | < 3.52 | < 3.52 | 4.48 | 4.14 | 3.83 | 3.61 | 
9 | Nc1nc(N)c2ncn(C(NC(=O)OCCc3ccccn3)C(Cl)(Cl)Cl)c2n1 (configuration not stated) | 3.87 | 3.52 | 4.53 | 4.55 | 3.66 | 3.57 | 4.51 | 
10 | Cc1ncc([N+](=O)[O-])n1CCOC(=O)NC(Nc1ccncn1)C(Cl)(Cl)Cl (configuration not stated) | < 3.52 | 5.28 | < 3.52 | < 3.52 | < 3.52 | < 3.52 | < 3.52 | 
11 | Cc1ncc([N+](=O)[O-])n1CCOC(=O)NC(n1cnc2c(OCc3ccccc3)nc(N)nc21)C(Cl)(Cl)Cl (configuration not stated) | 4.05 | < 3.52 | < 3.52 | 4.15 | < 3.52 | 3.83 | < 3.52 | 
12 | Cc1ncc([N+](=O)[O-])n1CCOC(=O)NC(Nc1nc(Cl)c(N)c(Cl)n1)C(Cl)(Cl)Cl (configuration not stated) | 4.69 | 4.85 | 4.72 | 4.59 | 4.76 | 4.50 | 4.68 | 
